“And” between values parts separate entries of the source, which are not always exact repeats. Equal values may be shown once.
Columns and labels:
Assay type in all cases: toxicity, cell-based
[1] = test system: Fibroblast; assay: Multiplex assay against human fibroblast
Outline: (§1)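 Four dyes were applied at seeding to live cells: Hoechst33342, BioTracker Green Microtubule Cytoskeleton Dye, MitoTracker Red and Annexin V Alexa Fluor 680. Imaging after compound addition used a CQ1 microscope at 37°C and 5% CO2. CellPathfinder machine-learning gating then sorted cells into Hoechst high-intensity objects or normal cells, normal cells into healthy, pyknosed or fragmented nuclei, and pyknosed cells into mitotic or apoptotic, with tubulin, mitochondrial-mass and membrane-permeability phenotypes given as per cents of healthy-nucleus cells.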

[2] = test system: U2OS; assay: Multiplex assay against U2OS; details: human; outline: as §1
[3] = test system: HEK-293T; assay: Multiplex assay against HEK293T; details: human; outline: as §1
[4] = 12 h, 1 µM, compound concentration 1 uM
[5] = 12 h, 10 µM, compound concentration 10 uM
[6] = 24 h, 1 µM, compound concentration 1 uM
[7] = 24 h, 10 µM, compound concentration 10 uM
[8] = 48 h, 1 µM, compound concentration 1 uM
[9] = 48 h, 10 µM, compound concentration 10 uM

Compound: Oc1c(CN2CCN(c3ccccn3)CC2)cc(Cl)c2cccnc12
- Population Apoptotic (%) [1, 4]: 73% and 57%
- Population Fragmented Nuclei (%) [1, 4]: 17% and 27%
- Population Healthy Nuclei (%) [1, 4]: 68% and 54%
- Population Hoechst High Intensity Objects (%) [1, 4]: 4% and 5%
- Population Membrane Permeable-Phenotype (%) [1, 4]: 1% and 8%
- Population Mitochondria Different-Phenotype (%) [1, 4]: 0% and 6%
- Population Mitotic Cells (%) [1, 4]: 26% and 42%
- Population Normal (%) [1, 4]: 95% and 94%
- Population Pyknosed Nuclei (%) [1, 4]: 14% and 18%
- Population Tubulin-Different-Phenotype (%) [1, 4]: 27% and 43%
- Total Cell Count [1, 4]: 168 and 152
- Population Apoptotic (%) [1, 5]: 41% and 33%
- Population Fragmented Nuclei (%) [1, 5]: 17% and 25%
- Population Healthy Nuclei (%) [1, 5]: 54% and 58%
- Population Hoechst High Intensity Objects (%) [1, 5]: 5% and 2%
- Population Membrane Permeable-Phenotype (%) [1, 5]: 0% and 2%
- Population Mitochondria Different-Phenotype (%) [1, 5]: 25% and 9%
- Population Mitotic Cells (%) [1, 5]: 58% and 66%
- Population Normal (%) [1, 5]: 94% and 97%
- Population Pyknosed Nuclei (%) [1, 5]: 27% and 16%
- Population Tubulin-Different-Phenotype (%) [1, 5]: 67% and 62%
- Total Cell Count [1, 5]: 130 and 131
- Population Apoptotic (%) [1, 6]: 50% and 45%
- Population Fragmented Nuclei (%) [1, 6]: 19% and 29%
- Population Healthy Nuclei (%) [1, 6]: 67% and 56%
- Population Hoechst High Intensity Objects (%) [1, 6]: 3% and 5%
- Population Membrane Permeable-Phenotype (%) [1, 6]: 0% and 8%
- Population Mitochondria Different-Phenotype (%) [1, 6]: 3% and 7%
- Population Mitotic Cells (%) [1, 6]: 50% and 55%
- Population Normal (%) [1, 6]: 96% and 94%
- Population Pyknosed Nuclei (%) [1, 6]: 13%
- Population Tubulin-Different-Phenotype (%) [1, 6]: 30% and 47%
- Total Cell Count [1, 6]: 174 and 153
- Population Apoptotic (%) [1, 7]: 89% and 56%
- Population Fragmented Nuclei (%) [1, 7]: 26% and 35%
- Population Healthy Nuclei (%) [1, 7]: 46% and 41%
- Population Hoechst High Intensity Objects (%) [1, 7]: 0% and 2%
- Population Membrane Permeable-Phenotype (%) [1, 7]: 1%
- Population Mitochondria Different-Phenotype (%) [1, 7]: 15% and 11%
- Population Normal (%) [1, 7]: 100% and 97%
- Population Pyknosed Nuclei (%) [1, 7]: 27% and 22%
- Population Tubulin-Different-Phenotype (%) [1, 7]: 57% and 68%
- Total Cell Count [1, 7]: 139 and 134
- Population Apoptotic (%) [1, 8]: 54% and 70%
- Population Fragmented Nuclei (%) [1, 8]: 17% and 25%
- Population Healthy Nuclei (%) [1, 8]: 67% and 66%
- Population Hoechst High Intensity Objects (%) [1, 8]: 5% and 0%
- Population Membrane Permeable-Phenotype (%) [1, 8]: 1% and 4%
- Population Mitochondria Different-Phenotype (%) [1, 8]: 1% and 4%
- Population Mitotic Cells (%) [1, 8]: 45% and 30%
- Population Normal (%) [1, 8]: 94% and 99%
- Population Pyknosed Nuclei (%) [1, 8]: 14% and 7%
- Population Tubulin-Different-Phenotype (%) [1, 8]: 35% and 37%
- Total Cell Count [1, 8]: 158 and 137
- Population Apoptotic (%) [1, 9]: 85% and 78%
- Population Fragmented Nuclei (%) [1, 9]: 31% and 34%
- Population Healthy Nuclei (%) [1, 9]: 32% and 41%
- Population Hoechst High Intensity Objects (%) [1, 9]: 2%
- Population Membrane Permeable-Phenotype (%) [1, 9]: 0% and 1%
- Population Mitochondria Different-Phenotype (%) [1, 9]: 9% and 7%
- Population Mitotic Cells (%) [1, 9]: 14% and 21%
- Population Normal (%) [1, 9]: 97%
- Population Pyknosed Nuclei (%) [1, 9]: 35% and 24%
- Population Tubulin-Different-Phenotype (%) [1, 9]: 38% and 65%
- Total Cell Count [1, 9]: 137
- Population Apoptotic (%) [2, 4]: 95% and 100%
- Population Fragmented Nuclei (%) [2, 4]: 24% and 16%
- Population Healthy Nuclei (%) [2, 4]: 64% and 78%
- Population Hoechst High Intensity Objects (%) [2, 4]: 1%
- Population Membrane Permeable-Phenotype (%) [2, 4]: 3% and 13%
- Population Mitochondria Different-Phenotype (%) [2, 4]: 1% and 4%
- Population Mitotic Cells (%) [2, 4]: 4% and 0%
- Population Normal (%) [2, 4]: 98%
- Population Pyknosed Nuclei (%) [2, 4]: 10% and 5%
- Population Tubulin-Different-Phenotype (%) [2, 4]: 2% and 8%
- Total Cell Count [2, 4]: 237 and 93
- Population Apoptotic (%) [2, 5]: 84% and 87%
- Population Fragmented Nuclei (%) [2, 5]: 31% and 18%
- Population Healthy Nuclei (%) [2, 5]: 56% and 68%
- Population Hoechst High Intensity Objects (%) [2, 5]: 2% and 1%
- Population Membrane Permeable-Phenotype (%) [2, 5]: 12% and 6%
- Population Mitochondria Different-Phenotype (%) [2, 5]: 28% and 35%
- Population Mitotic Cells (%) [2, 5]: 15% and 12%
- Population Normal (%) [2, 5]: 97% and 98%
- Population Pyknosed Nuclei (%) [2, 5]: 11% and 13%
- Population Tubulin-Different-Phenotype (%) [2, 5]: 8% and 11%
- Total Cell Count [2, 5]: 229 and 118
- Population Apoptotic (%) [2, 6]: 88% and 100%
- Population Healthy Nuclei (%) [2, 6]: 64% and 87%
- Population Hoechst High Intensity Objects (%) [2, 6]: 1%
- Population Membrane Permeable-Phenotype (%) [2, 6]: 3% and 9%
- Population Mitochondria Different-Phenotype (%) [2, 6]: 2% and 3%
- Population Mitotic Cells (%) [2, 6]: 11% and 0%
- Population Normal (%) [2, 6]: 98%
- Population Pyknosed Nuclei (%) [2, 6]: 6% and 5%
- Population Tubulin-Different-Phenotype (%) [2, 6]: 2% and 7%
- Total Cell Count [2, 6]: 270 and 97
- Population Apoptotic (%) [2, 7]: 90% and 100%
- Population Fragmented Nuclei (%) [2, 7]: 27% and 29%
- Population Healthy Nuclei (%) [2, 7]: 63% and 58%
- Population Hoechst High Intensity Objects (%) [2, 7]: 4% and 3%
- Population Membrane Permeable-Phenotype (%) [2, 7]: 10% and 9%
- Population Mitochondria Different-Phenotype (%) [2, 7]: 14% and 40%
- Population Mitotic Cells (%) [2, 7]: 9% and 0%
- Population Normal (%) [2, 7]: 95% and 96%
- Population Pyknosed Nuclei (%) [2, 7]: 9% and 12%
- Population Tubulin-Different-Phenotype (%) [2, 7]: 7% and 6%
- Total Cell Count [2, 7]: 238 and 127
- Population Apoptotic (%) [2, 8]: 94% and 87%
- Population Fragmented Nuclei (%) [2, 8]: 25% and 14%
- Population Healthy Nuclei (%) [2, 8]: 67% and 77%
- Population Hoechst High Intensity Objects (%) [2, 8]: 3% and 1%
- Population Membrane Permeable-Phenotype (%) [2, 8]: 6% and 7%
- Population Mitochondria Different-Phenotype (%) [2, 8]: 3% and 1%
- Population Mitotic Cells (%) [2, 8]: 5% and 12%
- Population Normal (%) [2, 8]: 96% and 98%
- Population Pyknosed Nuclei (%) [2, 8]: 7%
- Population Tubulin-Different-Phenotype (%) [2, 8]: 3% and 5%
- Total Cell Count [2, 8]: 276 and 111
- Population Apoptotic (%) [2, 9]: 96% and 100%
- Population Fragmented Nuclei (%) [2, 9]: 32% and 38%
- Population Healthy Nuclei (%) [2, 9]: 57% and 42%
- Population Hoechst High Intensity Objects (%) [2, 9]: 2% and 4%
- Population Membrane Permeable-Phenotype (%) [2, 9]: 11% and 12%
- Population Mitochondria Different-Phenotype (%) [2, 9]: 19% and 41%
- Population Mitotic Cells (%) [2, 9]: 3% and 0%
- Population Normal (%) [2, 9]: 97% and 95%
- Population Pyknosed Nuclei (%) [2, 9]: 10% and 19%
- Population Tubulin-Different-Phenotype (%) [2, 9]: 7% and 8%
- Total Cell Count [2, 9]: 275 and 144
- Population Apoptotic (%) [3, 4]: 30% and 45%
- Population Fragmented Nuclei (%) [3, 4]: 6% and 5%
- Population Healthy Nuclei (%) [3, 4]: 83% and 80%
- Population Hoechst High Intensity Objects (%) [3, 4]: 7%
- Population Membrane Permeable-Phenotype (%) [3, 4]: 0%
- Population Mitochondria Different-Phenotype (%) [3, 4]: 44% and 59%
- Population Mitotic Cells (%) [3, 4]: 70% and 54%
- Population Normal (%) [3, 4]: 92%
- Population Pyknosed Nuclei (%) [3, 4]: 10% and 13%
- Population Tubulin-Different-Phenotype (%) [3, 4]: 34% and 20%
- Total Cell Count [3, 4]: 424 and 354
- Population Apoptotic (%) [3, 5]: 71% and 73%
- Population Fragmented Nuclei (%) [3, 5]: 16% and 18%
- Population Healthy Nuclei (%) [3, 5]: 64% and 69%
- Population Hoechst High Intensity Objects (%) [3, 5]: 11% and 6%
- Population Membrane Permeable-Phenotype (%) [3, 5]: 0%
- Population Mitochondria Different-Phenotype (%) [3, 5]: 64% and 70%
- Population Mitotic Cells (%) [3, 5]: 28% and 26%
- Population Normal (%) [3, 5]: 88% and 93%
- Population Pyknosed Nuclei (%) [3, 5]: 18% and 12%
- Population Tubulin-Different-Phenotype (%) [3, 5]: 20% and 32%
- Total Cell Count [3, 5]: 197 and 327
- Population Apoptotic (%) [3, 6]: 34% and 33%
- Population Fragmented Nuclei (%) [3, 6]: 6% and 7%
- Population Healthy Nuclei (%) [3, 6]: 84%
- Population Hoechst High Intensity Objects (%) [3, 6]: 3%
- Population Membrane Permeable-Phenotype (%) [3, 6]: 0%
- Population Mitochondria Different-Phenotype (%) [3, 6]: 22% and 40%
- Population Mitotic Cells (%) [3, 6]: 65% and 66%
- Population Normal (%) [3, 6]: 96%
- Population Pyknosed Nuclei (%) [3, 6]: 9% and 8%
- Population Tubulin-Different-Phenotype (%) [3, 6]: 23% and 13%
- Total Cell Count [3, 6]: 529 and 427
- Population Apoptotic (%) [3, 7]: 93% and 81%
- Population Fragmented Nuclei (%) [3, 7]: 18% and 21%
- Population Healthy Nuclei (%) [3, 7]: 65% and 63%
- Population Hoechst High Intensity Objects (%) [3, 7]: 13% and 7%
- Population Membrane Permeable-Phenotype (%) [3, 7]: 1%
- Population Mitochondria Different-Phenotype (%) [3, 7]: 65% and 78%
- Population Mitotic Cells (%) [3, 7]: 6% and 18%
- Population Normal (%) [3, 7]: 86% and 92%
- Population Pyknosed Nuclei (%) [3, 7]: 15%
- Population Tubulin-Different-Phenotype (%) [3, 7]: 19% and 34%
- Total Cell Count [3, 7]: 227 and 354
- Population Apoptotic (%) [3, 8]: 29% and 31%
- Population Fragmented Nuclei (%) [3, 8]: 12% and 10%
- Population Healthy Nuclei (%) [3, 8]: 80% and 83%
- Population Hoechst High Intensity Objects (%) [3, 8]: 3%
- Population Membrane Permeable-Phenotype (%) [3, 8]: 0%
- Population Mitochondria Different-Phenotype (%) [3, 8]: 22% and 17%
- Population Mitotic Cells (%) [3, 8]: 70% and 68%
- Population Normal (%) [3, 8]: 96%
- Population Pyknosed Nuclei (%) [3, 8]: 6% and 5%
- Population Tubulin-Different-Phenotype (%) [3, 8]: 16% and 10%
- Total Cell Count [3, 8]: 689 and 518
- Population Apoptotic (%) [3, 9]: 83% and 94%
- Population Fragmented Nuclei (%) [3, 9]: 23% and 28%
- Population Healthy Nuclei (%) [3, 9]: 44% and 49%
- Population Hoechst High Intensity Objects (%) [3, 9]: 25% and 14%
- Population Membrane Permeable-Phenotype (%) [3, 9]: 0%
- Population Mitochondria Different-Phenotype (%) [3, 9]: 60% and 81%
- Population Normal (%) [3, 9]: 74% and 85%
- Population Pyknosed Nuclei (%) [3, 9]: 31% and 22%
- Population Tubulin-Different-Phenotype (%) [3, 9]: 30% and 42%
- Total Cell Count [3, 9]: 204 and 295
